Source: ChEMBL document CHEMBL1125276 (J Med Chem, 1991)

Legend:
[1] = tested on: L1210; assay: Tested for the inhibition of L1210 cell proliferation.; assay type: functional, cell-based; details: Mus musculus
In short: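 L1210 cells were grown in RPMI 1640 with 10% FCS, 2 mM L-glutamine and 10 mM HEPES (pH 7.4). Exponential-phase cells (10^5 cells/mL) were exposed for 24 h to 5 drug concentrations in triplicate, then pulsed 3 h with 0.5 µCi/mL [3H]thymidine. Cells were harvested onto filters and counted. IC50 is 50% inhibition of incorporation versus untreated cells, given as the mean of 2–5 independent experiments.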

[2] = tested on: P388; assay: Long-term survivors (LTS) for 60 days at optimal dose of 12.00 mg/kg for antitumor activity against P388 leukemia cells in 5 mice.; assay type: functional, Mus musculus
[3] = tested on: P388; assay: Compound was tested for T/C range at optimal dose of 12.00 mg/kg for antitumor activity against P388 leukemia cells in mice.; assay type: functional, Mus musculus
[4] = biological target: Tubulin; assay: The compound tested for the inhibition of tubulin polymerization.; assay type: functional
In short: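 Tubulin was partially purified from dog brain by polymerization/depolymerization cycles and used at 0.5 mg/mL. Compounds were added in DMSO (10 µL per 500 µL reaction) at 10^-6 to 10^-9 M, with DMSO-only controls. Polymerization was followed by turbidity at 350 nm. Rates from two separate experiments were plotted against concentration, and IC50 was read graphically.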

[5] = tested on: P388; assay: Compound was tested for T/C range at optimal dose of 0.5 mg/kg for antitumor activity against P388 leukemia cells in mice; value ranges from 160-447; assay type: functional, Mus musculus
[6] = tested on: P388; assay: Long-term survivors (LTS) for 60 days at optimal dose of 0.5 mg/kg for antitumor activity against P388 leukemia cells in 54 mice.; assay type: functional, Mus musculus
[7] = tested on: P388; assay: Long-term survivors (LTS) for 60 days at optimal dose of 3.0 mg/kg for antitumor activity against P388 leukemia cells in 15 mice.; assay type: functional, Mus musculus
[8] = tested on: P388; assay: Compound was tested for T/C range at optimal dose of 3.0 mg/kg for antitumor activity against P388 leukemia cells in mice; value ranges from 165-181; assay type: functional, Mus musculus
[9] = tested on: P388; assay: Compound was tested for T/C range at optimal dose of 3.0 mg/kg for antitumor activity against P388 leukemia cells in mice.; assay type: functional, Mus musculus
[10] = tested on: P388; assay: Long-term survivors (LTS) for 60 days at optimal dose of 3.0 mg/kg for antitumor activity against P388 leukemia cells in 6 mice.; assay type: functional, Mus musculus
[11] = tested on: P388; assay: Long-term survivors (LTS) for 60 days at optimal dose of 3.0 mg/kg for antitumor activity against P388 leukemia cells in 45 mice.; assay type: functional, Mus musculus
[12] = tested on: P388; assay: Compound was tested for T/C range at optimal dose of 3.0 mg/kg for antitumor activity against P388 leukemia cells in mice; value ranges from 157-203; assay type: functional, Mus musculus
[13] = tested on: P388; assay: Compound was tested for T/C range at optimal dose of 100 mg/kg for antitumor activity against P388 leukemia cells in mice; value ranges from 150-285; assay type: functional, Mus musculus
[14] = tested on: P388; assay: Long-term survivors (LTS) for 60 days at optimal dose of 100 mg/kg for antitumor activity against P388 leukemia cells in 54 mice.; assay type: functional, Mus musculus
[15] = tested on: P388; assay: Compound was tested for T/C range at optimal dose of 20.0 mg/kg for antitumor activity against P388 leukemia cells in mice.; assay type: functional, Mus musculus
[16] = tested on: P388; assay: Long-term survivors (LTS) for 60 days at optimal dose of 20.0 mg/kg for antitumor activity against P388 leukemia cells in 5 mice; assay type: functional, Mus musculus

SMILES | IC50 [1] [nM] | IC50 [4] [nM] | T/C [9] [%] | LTS [10] | further results
C=CC[C@@H](NC(=O)[C@@]1(O)[C@H](O)[C@]2(CC)C=CCN3CC[C@@]4(c5cc([C@@]6(C(=O)OC)C[C@@H]7CN(CCc8c6[nH]c6ccccc86)C[C@](O)(CC)C7)c(OC)cc5N(C)[C@@H]14)[C@@H]32)P(=O)(OCC)OCC | 26.4 |  |  |  | LTS [2]: 0; T/C [3]: 195%
CCOP(=O)(OCC)C(NC(=O)[C@@]1(O)[C@H](O)[C@]2(CC)C=CCN3CC[C@@]4(c5cc([C@@]6(C(=O)OC)C[C@@H]7CN(CCc8c6[nH]c6ccccc86)C[C@](O)(CC)C7)c(OC)cc5N(C)[C@@H]14)[C@@H]32)C(C)C (mixture of isomers) | 0.64 | 300 |  |  | T/C [5]: 160%; LTS [6]: 11
CC[C@]1(O)C[C@H]2CN(CCc3c([nH]c4ccccc34)[C@@](C(=O)OC)(c3cc4c(cc3OC)N(C=O)[C@H]3[C@@](O)(C(=O)OC)[C@H](OC(C)=O)[C@]5(CC)C=CCN6CC[C@]43[C@@H]65)C2)C1 [VINCRISTINE] | 4.85 | 500 |  |  | LTS [7]: 0; T/C [8]: 165%
CCCCCC(NC(=O)[C@@]1(O)[C@H](O)[C@]2(CC)C=CCN3CC[C@@]4(c5cc([C@@]6(C(=O)OC)C[C@@H]7CN(CCc8c6[nH]c6ccccc86)C[C@](O)(CC)C7)c(OC)cc5N(C)[C@@H]14)[C@@H]32)P(=O)(OCC)OCC (mixture of isomers) | 3.97 | 20 | 203 | 0 | 
CC[C@]1(O)C[C@@H]2CN(CCc3c([nH]c4ccccc34)[C@@](C(=O)OC)(c3cc4c(cc3OC)N(C)[C@H]3[C@@](O)(C(=O)OC)[C@H](OC(C)=O)[C@]5(CC)C=CCN6CC[C@]43[C@@H]65)C2)C1 [VINBLASTINE] | 3.15 |  |  |  | LTS [11]: 2; T/C [12]: 157%
CCOC(=O)CC(NC(=O)[C@@]1(O)[C@H](O)[C@]2(CC)C=CCN3CC[C@@]4(c5cc([C@@]6(C(=O)OC)C[C@@H]7CN(CCc8c6[nH]c6ccccc86)C[C@](O)(CC)C7)c(OC)cc5N(C)[C@@H]14)[C@@H]32)P(=O)(OCC)OCC (mixture of isomers) | 2.77 | 300 | 122 | 0 | 
CCOP(=O)(CNC(=O)[C@@]1(O)[C@H](O)[C@]2(CC)C=CCN3CC[C@@]4(c5cc([C@@]6(C(=O)OC)C[C@@H]7CN(CCc8c6[nH]c6ccccc86)C[C@](O)(CC)C7)c(OC)cc5N(C)[C@@H]14)[C@@H]32)OCC | 17.8 | 300 | 230 | 1 | 
CCOC(=O)C(Cc1c[nH]c2ccccc12)NC(=O)[C@@]1(O)[C@H](O)[C@]2(CC)C=CCN3CC[C@@]4(c5cc([C@@]6(C(=O)OC)C[C@@H]7CN(CCc8c6[nH]c6ccccc86)C[C@](O)(CC)C7)c(OC)cc5N(C)[C@@H]14)[C@@H]32 (some centres not stated) [VINTRYPOL] |  | 200 |  |  | T/C [13]: 150%; LTS [14]: 2
CCOP(=O)(OCC)[C@@H](Cc1ccccc1)NC(=O)[C@@]1(O)[C@H](O)[C@]2(CC)C=CCN3CC[C@@]4(c5cc([C@@]6(C(=O)OC)C[C@@H]7CN(CCc8c6[nH]c6ccccc86)C[C@](O)(CC)C7)c(OC)cc5N(C)[C@@H]14)[C@@H]32 | 14.3 |  |  |  | T/C [15]: 261%; LTS [16]: 1
